Assay [1] is filed under the species Homo sapiens. Briefly: Concentration required to reduce the proliferation of PHA stimulated human peripheral blood T lymphocytes. It counts as functional. The essentials:
(§1)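 Fresh human peripheral blood T lymphocytes stimulated with PHA and grown with drug. Cellular DNA synthesis followed by [methyl-3H]thymidine incorporation. Value is the concentration (μg/mL) reducing proliferation to 50% of untreated PHA-stimulated controls. Tested up to 50 μg/mL.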

For assay [2], the system named is Vero. Briefly: Concentration required to inhibit plaque formation by HSV-1 strain KOSSB (TK-) in monolayers of vero cells. The format is functional, cell-based. Conditions: Chlorocebus sabaeus. The essentials:
(§2)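 Vero cells seeded one day ahead. Infected with HSV-1 KOS (TK+) or TK-deficient KOSSB at ~100 PFU/well for 1 h at 37 °C. Inoculum replaced by medium with serial drug dilutions in duplicate, then refined by 1:2 dilutions. Acyclovir control at 5 and 1 μg/mL (TK+) or 50, 25, 10, 1 μg/mL (TK−). After 48 h at 37 °C, fixed with methanol and Giemsa-stained. Plaques counted against no-drug wells for EC50.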

For assay [3], the system named is Vero. Briefly: Compound was evaluated for cytotoxicity against stationary Vero cells using MTT assay. The format is functional. As to conditions: Chlorocebus sabaeus. The essentials: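 Stationary Vero cells exposed to drug for 3 days. Viability read by MTT assay against untreated controls. CC50 taken as the concentration (μg/mL) giving 50% loss of viability. ">" means 50% was not reached at the highest concentration tested.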
In general terms: Formazan colour is commonly taken as a measure of viable cells.

Assay [4] concerns Duck hepatitis B virus. Briefly: Percent inhibition of viral DNA in the presence of 10 ug/mL compound compared to untreated infected controls in duck hepatocytes.
Assay [5] concerns Nucleic Acid. Briefly: Concentration required to reduce the viral DNA in infected cells to 50% of untreated infected controls. It counts as functional, cell-based. Conditions: Duck hepatitis B virus. The essentials: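 Confluent primary hepatocyte cultures from chronically DHBV-infected Pekin ducks treated with drug. Viral DNA in cells measured against untreated infected controls. EC50 in μg/mL. Three independent experiments, with the range of EC50 reported.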

The subject of assay [6] is Vero. Briefly: Concentration required to inhibit plaque formation by HSV-1 strain KOS (TK+) in monolayers of vero cells. It counts as functional, cell-based. As to conditions: Chlorocebus sabaeus. The essentials: as §2
Assay [7] is filed under the species Homo sapiens. Description: Concentration required to reduce the proliferation of PHA stimulated human peripheral blood T lymphocytes to 50% of untreated PHA Stimulated control. The format is functional. The essentials:
as §1

What is called IC50 is the concentration that gives 50% inhibition. High values mean weaker potency, low ones greater potency. In general, EC50 refers to the midpoint of the concentration-response curve. Lower therefore signals an effect from little substance. What is called CC50 is the concentration at which the toxic effect on the cells reaches its halfway point. Higher therefore signals lower toxicity to the cells. Usually Inhibition stands for the drop in the measured response relative to a control, in per cent.

Structures are written as SMILES. Values after ≈ are worked out from the molar mass of the structure shown.

In turn, `C=Cc1cn(COC(CO)CO)c(=O)[nH]c1=O` displayed an IC50 in assay [1] of over 50 mg/L. In addition, the EC50 in assay [2] was over 50 mg/L; in assay [5], 1 mg/L (≈ 4.13 µM); in assay [6], over 25 mg/L. The compound further registered a CC50 in assay [3] of over 100 mg/L. Further, in assay [4], the Inhibition amounted to 81%.
In assay [7], `Nc1ccn([C@@H]2CSC(CO)O2)c(=O)n1` (single isomer, unassigned) [LAMIVUDINE] returned an IC50 of over 50 mg/L. The same compound displayed a CC50 in assay [3] of over 100 mg/L. For the same compound, the Inhibition in assay [4] is 96%. The EC50 in assay [5] came to 0.01 mg/L (≈ 0.0436 µM).
Take `Nc1nc2c(ncn2COCCO)c(=O)[nH]1` [ACYCLOVIR]: the EC50 in assay [2] worked out at 40 mg/L (≈ 178 µM); in assay [6] it was 0.5 mg/L (≈ 2.22 µM). Also, the CC50 in assay [3] is over 100 mg/L.
Take `Nc1nc(O)c2ncn(CCC(CO)CO)c2n1` [PENCICLOVIR]: the EC50 in assay [5] worked out at 0.3 mg/L (≈ 1.18 µM).
With `Nc1nc2c(ncn2COC(CO)CO)c(=O)[nH]1` [GANCICLOVIR], in assay [5], the EC50 was 1.5 mg/L (≈ 5.88 µM).
`C=Cc1cn(COCCO)c(=O)[nH]c1=O` showed an IC50 in assay [1] of over 50 mg/L. Further, the EC50 in assay [2] is over 50 mg/L; in assay [5] it was over 10 mg/L; in assay [6], over 25 mg/L. The same compound had a CC50 in assay [3] of over 100 mg/L. Besides, the Inhibition in assay [4] is on record as 40.6%.
`C=Cc1cn(CCC(CO)CO)c(=O)[nH]c1=O` had an IC50 in assay [1] of over 50 mg/L. Also, the EC50 is over 50 mg/L in assay [2], 3 mg/L (≈ 12.5 µM) in assay [5] and over 25 mg/L in assay [6]. In assay [3], the CC50 is over 100 mg/L. For the same compound, the Inhibition in assay [4] amounted to 77.5%.

These data come from ChEMBL document CHEMBL1133838, “Novel 5-vinyl pyrimidine nucleosides with potent anti-hepatitis B virus activity” (Bioorg Med Chem Lett, 2001).
